Measurements as given in ChEMBL document CHEMBL2434966, “Novel N-4-piperazinyl-ciprofloxacin-chalcone hybrids: synthesis, physicochemical properties, anticancer and topoisomerase I and II inhibitory activity” (Eur J Med Chem, 2013).

What was measured:
[1] = molecular target: T1, DNA topoisomerase 1 (Homo sapiens) (UniProt P11387); assay: Inhibition of human recombinant topoisomerase 1-mediated relaxation of supercoiled pBR322 DNA at 100 uM after 30 mins by agarose gel electrophoresis relative to control
T1 sequence (whole entry): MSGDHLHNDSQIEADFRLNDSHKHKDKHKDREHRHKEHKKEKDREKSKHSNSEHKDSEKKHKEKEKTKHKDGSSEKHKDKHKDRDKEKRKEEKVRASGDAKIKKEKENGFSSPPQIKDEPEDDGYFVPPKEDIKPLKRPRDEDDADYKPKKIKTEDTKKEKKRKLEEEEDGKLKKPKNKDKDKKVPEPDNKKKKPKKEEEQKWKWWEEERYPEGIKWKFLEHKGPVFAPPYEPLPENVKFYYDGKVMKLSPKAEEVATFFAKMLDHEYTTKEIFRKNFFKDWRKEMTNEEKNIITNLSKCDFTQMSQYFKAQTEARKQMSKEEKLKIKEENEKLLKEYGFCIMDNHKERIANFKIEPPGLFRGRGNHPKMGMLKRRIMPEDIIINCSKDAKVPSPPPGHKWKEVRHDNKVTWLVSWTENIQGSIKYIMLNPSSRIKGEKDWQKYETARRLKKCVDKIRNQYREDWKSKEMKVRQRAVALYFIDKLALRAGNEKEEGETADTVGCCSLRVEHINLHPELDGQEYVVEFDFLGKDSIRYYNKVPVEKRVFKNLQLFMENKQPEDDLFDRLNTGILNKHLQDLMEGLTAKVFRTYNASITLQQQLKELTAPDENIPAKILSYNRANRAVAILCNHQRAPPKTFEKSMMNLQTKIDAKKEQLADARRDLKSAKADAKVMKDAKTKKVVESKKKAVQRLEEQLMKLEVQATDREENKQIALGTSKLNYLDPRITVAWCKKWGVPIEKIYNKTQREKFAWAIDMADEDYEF
Summary of the method: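 Recombinant human topo I (0.4 units) with 100 ng supercoiled pBR322, 37 °C for 30 min in Tris-HCl pH 7.9, 150 mM NaCl, 0.1% BSA, 1 mM spermidine, 5% glycerol. Compounds came from 20 mM DMSO stocks, with matched DMSO in the enzyme-only control. Stopped with sarcosyl; 1% agarose/TAE gel, ethidium stain, UV densitometry. Camptothecin was the positive control.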

[2] = Growth inhibition of human Hs 578T cells after 48 hrs by sulforhodamine B assay; type: functional; settings: for CC50: read-out: LC50 (the source's name)
Summary of the method: (§1)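 NCI 60-panel five-dose test at 10-fold dilutions, 10^-4 to 10^-8 M, with 48 h continuous exposure and SRB protein read-out. Percent growth derived from time-zero, untreated-control and treated absorbances. GI50 is the concentration where [(Ti-Tz)/(C-Tz)]×100 = 50. TGI is taken at Ti = Tz. LC50 is taken at [(Ti-Tz)/Tz]×100 = -50.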

A498 = assay: Growth inhibition of human A498 cells after 48 hrs by sulforhodamine B assay; type: functional; settings: A498, 48 h; summary of the method: as §1
SNB-75 = assay: Growth inhibition of human SNB75 cells after 48 hrs by sulforhodamine B assay; type: functional; settings: SNB-75, 48 h; for CC50: read-out: LC50 (the source's name)
Summary of the method: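 NCI 60-cell panel, five concentrations (10-fold dilutions, 0.01–100 µM), 48 h continuous exposure; SRB protein stain read spectrophotometrically. Percent growth from time-zero, untreated-control and treated absorbances. GI50 is the concentration giving 50% lower net protein increase than control. Values beyond the tested range are reported as more or less than the highest or lowest concentration.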

SF-539 = assay: Growth inhibition of human SF539 cells after 48 hrs by sulforhodamine B assay; type: functional; settings: SF-539, 48 h; for CC50: read-out: LC50 (the source's name)
Summary of the method: (§2)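 NCI five-dose screen on the full 60-cell-line panel. Cells were given 10-fold dilutions from 10^-4 to 10^-8 M with continuous 48 h exposure, and growth was read by SRB staining. Percent growth was taken from time-zero, control and treated absorbances. GI50, TGI and LC50 were then derived, the GI50 being the concentration that gives a 50% lower net protein increase than control.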

SF-268 = assay: Growth inhibition of human SF268 cells after 48 hrs by sulforhodamine B assay; type: functional; settings: SF-268, 48 h; for CC50: read-out: LC50 (the source's name); summary of the method: as §2
K562 = assay: Growth inhibition of human K562 cells after 48 hrs by sulforhodamine B assay; type: functional; settings: K562, 48 h; summary of the method: as §1
DU-145 = assay: Growth inhibition of human DU145 cells assessed as cell growth at 10^-5 M after 48 hrs by sulforhodamine B assay; type: functional; settings: DU-145, 48 h, read-out: Activity
Summary of the method: (§3)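 NCI 60-cell-line primary screen. Single concentration of 10^-5 M, 48 h incubation. End point by sulforhodamine B protein staining read spectrophotometrically. Reported as percent growth of treated cells relative to untreated control cells.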

SN12C = assay: Growth inhibition of human SN12C cells assessed as cell growth at 10^-5 M after 48 hrs by sulforhodamine B assay; type: functional; settings: read-out: Activity
Summary of the method: (§4)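 NCI 60-cell-line primary one-dose screen. Cells were exposed to a single 10^-5 M concentration for 48 h. The end point was sulforhodamine B protein staining, read spectrophotometrically. Results are reported as percent growth of treated cells relative to untreated control cells.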

IGROV-1 = assay: Growth inhibition of human IGROV1 cells assessed as cell growth at 10^-5 M after 48 hrs by sulforhodamine B assay; type: functional; settings: IGROV-1, 48 h, read-out: Activity; summary of the method: as §3
SK-MEL-5 = assay: Growth inhibition of human SK-MEL-5 cells assessed as cell growth at 10^-5 M after 48 hrs by sulforhodamine B assay; type: functional; settings: SK-MEL-5, 48 h, read-out: Activity; summary of the method: as §4
SK-MEL-28 = assay: Growth inhibition of human SK-MEL-28 cells assessed as cell growth at 10^-5 M after 48 hrs by sulforhodamine B assay; type: functional; settings: SK-MEL-28, 48 h, read-out: Activity; summary of the method: as §4
SK-MEL-2 = assay: Growth inhibition of human SK-MEL-2 cells assessed as cell growth at 10^-5 M after 48 hrs by sulforhodamine B assay; type: functional; settings: SK-MEL-2, 48 h, read-out: Activity; summary of the method: as §4
NCI-H460 = assay: Growth inhibition of human NCI-H460 cells assessed as cell growth at 10^-5 M after 48 hrs by sulforhodamine B assay; type: functional; settings: NCI-H460, 48 h, read-out: Activity; summary of the method: as §4
HOP-92 = assay: Growth inhibition of human HOP92 cells assessed as cell growth at 10^-5 M after 48 hrs by sulforhodamine B assay; type: functional; settings: HOP-92, 48 h, read-out: Activity; summary of the method: as §3
MOLT-4 = assay: Growth inhibition of human MOLT4 cells assessed as cell growth at 10^-5 M after 48 hrs by sulforhodamine B assay; type: functional; settings: MOLT-4, 48 h, read-out: Activity; summary of the method: as §4

| SMILES | inhibition [1] | GI50 [2] | TGI [2] | CC50 [2] | GI50 (A498) | LC50 (concentration killing 50% of starting cells) (A498) | TGI (A498) | GI50 (SNB-75) | TGI (SNB-75) | CC50 (SNB-75) | GI50 (SF-539) | TGI (SF-539) | CC50 (SF-539) | GI50 (SF-268) | TGI (SF-268) | CC50 (SF-268) | GI50 (K562) | LC50 (concentration giving 50% net cell kill) (K562) | TGI (K562) | growth at 10 µM (DU-145) | also measured |
| --- | --- | --- | --- | --- | --- | --- | --- | --- | --- | --- | --- | --- | --- | --- | --- | --- | --- | --- | --- | --- | --- |
| COc1cc(/C=C/C(=O)c2ccc(NC(=O)CN3CCN(c4cc5c(cc4F)c(=O)c(C(=O)O)cn5C4CC4)CC3)cc2)cc(OC)c1OC | 67.4% | 53.8 µM | > 100 µM | > 100 µM | 0.36 µM | 5.47 µM | 1.8 µM | 5.75 µM | > 100 µM | > 100 µM | 0.49 µM | 2.62 µM | > 100 µM | 1.06 µM | 61.2 µM | > 100 µM | 0.27 µM | > 100 µM | > 100 µM | 2.17% | growth at 10 µM (SN12C): 10.3%; growth at 10 µM (IGROV-1): -1.19%; growth at 10 µM (SK-MEL-5): -42.9%; growth at 10 µM (SK-MEL-28): 34%; growth at 10 µM (SK-MEL-2): 30%; growth at 10 µM (NCI-H460): -20%; growth at 10 µM (HOP-92): -1.75%; growth at 10 µM (MOLT-4): -1.1% |
| O=C(CN1CCN(c2cc3c(cc2F)c(=O)c(C(=O)O)cn3C2CC2)CC1)Nc1ccc(C(=O)/C=C/c2ccccc2)cc1 | 57.2% | 4.99 µM | > 100 µM | > 100 µM | 1.28 µM | > 100 µM | 7.37 µM | 3.22 µM | > 100 µM | > 100 µM | 3.6 µM | > 100 µM | > 100 µM | 4.13 µM | > 100 µM | > 100 µM | 3.07 µM | > 100 µM | > 100 µM | 43.1% | growth at 10 µM (SN12C): 11.3%; growth at 10 µM (IGROV-1): 42.9%; growth at 10 µM (SK-MEL-5): 13.6%; growth at 10 µM (SK-MEL-28): 85.7%; growth at 10 µM (SK-MEL-2): 53.7%; growth at 10 µM (NCI-H460): 7.12%; growth at 10 µM (HOP-92): 14.9%; growth at 10 µM (MOLT-4): 19% |
